Results on 52 compounds are retold here after ChEMBL document CHEMBL1131373, “Novel nonpeptide CCK-B antagonists: design and development of quinazolinone derivatives as potent, selective, and orally active CCK-B antagonists” (J Med Chem, 1998).

Test [1] has as its target T1, Gastrin/cholecystokinin type B receptor (Mus musculus, UniProt P56481).
T1 sequence (P56481 whole entry): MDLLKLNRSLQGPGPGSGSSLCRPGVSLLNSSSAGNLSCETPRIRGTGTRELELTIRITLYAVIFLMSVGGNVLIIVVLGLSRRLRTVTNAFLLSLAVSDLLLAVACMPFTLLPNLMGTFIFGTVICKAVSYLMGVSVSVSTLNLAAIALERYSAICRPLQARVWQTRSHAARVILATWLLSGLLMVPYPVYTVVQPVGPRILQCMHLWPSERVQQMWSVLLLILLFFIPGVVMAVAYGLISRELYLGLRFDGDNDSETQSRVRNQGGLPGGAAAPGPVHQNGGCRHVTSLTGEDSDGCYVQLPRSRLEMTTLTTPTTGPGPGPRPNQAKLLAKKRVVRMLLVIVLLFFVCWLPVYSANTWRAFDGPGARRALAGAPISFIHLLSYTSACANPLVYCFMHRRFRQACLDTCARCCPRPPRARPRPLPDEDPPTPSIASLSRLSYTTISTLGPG
As to the kind of experiment: Binding affinity towards Cholecystokinin type B receptor (CCK-B) receptor in mouse cerebral cortex using [125I]bolton Hunter CCK-8 as radioligand. It counts as tissue-based.

The target of test [2] is T2, Cholecystokinin receptor type A (Rattus norvegicus, UniProt P30551).
T2 sequence (P30551 whole entry): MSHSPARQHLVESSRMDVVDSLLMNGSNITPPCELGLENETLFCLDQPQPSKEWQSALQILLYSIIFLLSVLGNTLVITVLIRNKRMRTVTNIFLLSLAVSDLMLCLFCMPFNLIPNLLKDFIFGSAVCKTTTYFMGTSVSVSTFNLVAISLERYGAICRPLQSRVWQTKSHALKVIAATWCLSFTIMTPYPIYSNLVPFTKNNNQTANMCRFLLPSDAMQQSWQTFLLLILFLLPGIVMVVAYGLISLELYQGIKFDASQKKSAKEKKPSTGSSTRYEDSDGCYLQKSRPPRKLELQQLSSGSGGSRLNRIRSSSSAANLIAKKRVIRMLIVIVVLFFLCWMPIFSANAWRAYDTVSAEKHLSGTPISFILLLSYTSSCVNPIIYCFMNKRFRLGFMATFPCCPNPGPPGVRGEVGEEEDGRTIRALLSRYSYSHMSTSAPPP
As to the kind of experiment: Binding affinity towards Cholecystokinin type A receptor (CCK-A) receptor from rat pancreas using [125I]bolton Hunter CCK-8 as radioligand. Put shortly:
(§1)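 IC50 = concentration giving half-maximal inhibition of specific [125I]Bolton Hunter CCK-8 binding, with CCK-B sites from mouse cerebral cortex and CCK-A sites from rat pancreas. Weaker compounds given as % inhibition at 10 μM. Values are geometric means of at least three separate experiments; statistical errors 15% of the mean.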

Test [3] addresses T3, Cholecystokinin receptor type A (Rattus norvegicus) (UniProt P30551).
T3 sequence (whole entry): T2 sequence (P30551 whole entry)
As to the kind of experiment: Binding affinity towards Cholecystokinin type A receptor (CCK-A) receptor from rat pancreas using [125I]bolton Hunter CCK-8 as radioligand at a concentration of 10 um. An outline of the steps:
as §1

Test [4] deals with T4, Gastrin/cholecystokinin type B receptor (Mus musculus) (UniProt P56481).
T4 sequence (whole entry): T1 sequence (P56481 whole entry)
As to the kind of experiment: Binding affinity towards Cholecystokinin type B receptor (CCK-B) receptor in mouse cerebral cortex using [125I]bolton Hunter CCK-8 as radioligand at a concentration of 10 um. It counts as tissue-based. An outline of the steps: as §1

What is called IC50 is the concentration needed to halve the response being measured. Read a low IC50 as inhibition by little substance. In test [1], `COC(=O)c1cccc(NC(=O)N[C@@H]2N=C(c3ccccc3)c3ccccc3N(C)C2=O)c1` gave an IC50 of 8 nM.
As to `CC(C)Oc1cccc(-n2c(NNC(=O)Nc3cccc(C#N)c3)nc3ccccc3c2=O)c1`, the IC50 in test [2] is 5350 nM; in test [1], 1.2 nM.
For `CN(C)c1cccc(-n2c(CCc3c[nH]c4cc(Br)ccc34)nc3ccccc3c2=O)c1`, the IC50 in test [1] stood at 16 nM.
Broadly, the inhibition is the percentage by which the read-out fell short of the control. The low end stands for a weak effect, the high end for a strong effect. In turn, `N#Cc1cccc(NC(=O)NNc2nc3ccccc3c(=O)n2-c2ccccc2)c1` displayed an inhibition in test [3] of 37%. This compound showed an IC50 in test [1] of 262 nM.
As to `Cc1cccc(NC(=O)NNc2nc3ccccc3c(=O)n2-c2cccnc2)c1`, the IC50 in test [2] is 12500 nM; in test [1], 4280 nM.
Taken in the same sequence, the figures for `CC(C)Oc1cccc(-n2c(NNC(=O)Nc3cccc(C(F)(F)F)c3)nc3ccccc3c2=O)c1` were 2240 nM and 8 nM.
Taken in the same sequence, the figures for `CCOC(=O)c1cccc(NC(=O)NNc2nc3ccccc3c(=O)n2-c2cccc(Cl)c2)c1` were 4980 nM and 33 nM.
In test [1], `CC(C)Oc1cccc(-n2c(CCc3c[nH]c4cc(Br)ccc34)nc3ccccc3c2=O)c1` yielded an IC50 of 9.3 nM.
Consider `CCOC(=O)c1cccc(NC(=O)NNc2nc3ccccc3c(=O)n2-c2cccc(N(C)C)c2)c1`, for which the IC50 in test [2] amounted to 2650 nM; in test [1], 5 nM.
In the case of `COc1ccccc1NC(=O)NNc1nc2ccccc2c(=O)n1-c1cccc(OC(C)C)c1`, the half-maximal inhibitory concentration (IC50) was determined as 4200 nM in test [2] and 10 nM in test [1].
Turning to `CCOC(=O)c1cccc(NC(=O)NNc2nc3ccccc3c(=O)n2-c2cccnc2)c1`, the IC50 in test [2] stood at 11200 nM; in test [1], 319 nM.
For `O=C(NNc1nc2ccccc2c(=O)n1-c1ccccc1)Nc1ccccc1`, in that order: 7330 nM and 1240 nM.
Take `CCOC(=O)c1cccc(NC(=O)NNc2nc3ccccc3c(=O)n2-c2ccc(Cl)c(Cl)c2)c1`: the inhibition in test [3] worked out at 16%. The IC50 in test [1] amounted to 2.4 nM.
Consider `COc1cccc(N(CC(=O)N(C)c2ccccc2)C(=O)CNC(=O)Nc2cccc(C(=O)O)c2)c1`, for which the IC50 in test [2] is 925 nM; in test [1], 23 nM.
Taken in the same sequence, the figures for `COc1cccc(-n2c(NNC(=O)Nc3cccc(C)c3)nc3ccccc3c2=O)c1` were 5100 nM and 200 nM.
As to `Cc1cccc(NC(=O)NNc2nc3ccccc3c(=O)n2-c2ccc(Cl)c(Cl)c2)c1`, in test [3], the inhibition stood at 10%. For the same compound, the IC50 in test [1] was 97 nM.
For `CCOC(=O)c1ccc(NC(=O)NNc2nc3ccccc3c(=O)n2-c2cccc(OC(C)C)c2)cc1`, the IC50 was 3160 nM in test [2] and 57 nM in test [1].
Regarding `CC(C)Oc1cccc(-n2c(NNC(=O)Nc3cccc([N+](=O)[O-])c3)nc3ccccc3c2=O)c1`, the IC50 in test [2] was determined as 2560 nM; in test [1] it was 1 nM.
For `CCOC(=O)c1cccc(NC(=O)NNc2nc3ccccc3c(=O)n2-c2cccc(OCC)c2)c1`, in that order: 1210 nM and 5 nM.
For `Cc1cccc(NC(=O)NNc2nc3ccccc3c(=O)n2-c2cccc(Cl)c2Cl)c1`, in that order: 3010 nM and 73 nM.
Taken in the same sequence, the figures for `CC(C)Oc1cccc(-n2c(NNC(=O)Nc3ccc(C(F)(F)F)cc3)nc3ccccc3c2=O)c1` were 2780 nM and 38 nM.
Regarding `Cc1cccc(NC(=O)NNc2nc3ccccc3c(=O)n2-c2cccc(OC(C)C)c2)c1`, the IC50 in test [2] is 6400 nM; in test [1], 11 nM.
For `CC(C)Oc1cccc(-n2c(NNC(=O)Nc3ccccc3)nc3ccccc3c2=O)c1`, in that order: 4580 nM and 15 nM.
Taken in the same sequence, the figures for `CC(C)Oc1cccc(-n2c(NNC(=O)c3ccc(Br)cc3)nc3ccccc3c2=O)c1` were 5560 nM and 88 nM.
As to `CC(C)Oc1cccc(-n2c(NNC(=O)Nc3cccc(Cl)c3)nc3ccccc3c2=O)c1`, the IC50 in test [2] is 2420 nM; in test [1], 5.9 nM.
For the compound `CCOC(=O)c1cccc(NC(=O)NNc2nc3ccccc3c(=O)n2-c2cccc(OC(C)C)c2)c1`, the IC50 in test [2] turned out to be 3470 nM; in test [1] it was 1.5 nM.
Turning to `COc1cccc(N(CC(=O)N(C)c2ccccc2)C(=O)CNC(=O)Nc2cccc(C)c2)c1`, the half-maximal inhibitory concentration (IC50) in test [2] was determined as 140 nM; in test [1], 8 nM.
In turn, `CCOC(=O)c1cccc(NC(=O)NNc2nc3ccccc3c(=O)n2-c2ccc(OC)cc2)c1` had an inhibition in test [3] of 20%. For the same compound, in test [1], the IC50 is 592 nM.
As for `Cc1cccc(NC(=O)NNc2nc3ccccc3c(=O)n2-c2cccc(N(C)C)c2)c1`, the IC50 came out at 4900 nM in test [2] and 63 nM in test [1].
For the compound `CC(C)Oc1cccc(-n2c(NNC(=O)Nc3ccc(Br)cc3)nc3ccccc3c2=O)c1`, the IC50 in test [2] came to 3430 nM; in test [1], 14 nM.
Take `Cc1cccc(NC(=O)NNc2nc3ccccc3c(=O)n2-c2cccc(Cl)c2)c1`: the inhibition in test [3] turned out to be 20%. This compound also registered an IC50 in test [1] of 225 nM.
Consider `COc1ccc(NC(=O)NNc2nc3ccccc3c(=O)n2-c2cccc(OC(C)C)c2)cc1`, for which the IC50 was 15500 nM in test [2] and 25 nM in test [1].
Taken in the same sequence, the figures for `COc1cccc(NC(=O)NNc2nc3ccccc3c(=O)n2-c2cccc(OC(C)C)c2)c1` were 7470 nM and 22 nM.
The compound `CCOC(=O)c1ccccc1NC(=O)NNc1nc2ccccc2c(=O)n1-c1cccc(OC(C)C)c1` had an inhibition in test [3] of 22%. Besides, the IC50 in test [1] came to 7670 nM.
For `CCOC(=O)c1cccc(NC(=O)NNc2nc3ccccc3c(=O)n2-c2ccccc2)c1`, in that order: 37% and 152 nM.
Regarding `CC(C)Oc1cccc(-n2c(NNC(=O)Nc3ccc(Cl)cc3)nc3ccccc3c2=O)c1`, the IC50 in test [2] turned out to be 3590 nM; in test [1] it was 14 nM.
Regarding `CCOC(=O)c1cccc(NC(=O)NNc2nc3ccccc3c(=O)n2-c2ccc(OC)c(OC)c2)c1`, in test [3], the inhibition stood at 20%. Further, the half-maximal inhibitory concentration (IC50) in test [1] came to 611 nM.
For the compound `Cc1cccc(NC(=O)NNc2nc3ccccc3c(=O)n2-c2cccc(N)c2)c1`, the results for the IC50 in test [2] and in test [1] were 107 nM and 219 nM, respectively.
In turn, `Cc1cccc(NC(=O)NNc2nc3ccccc3c(=O)n2-c2cccc3ccccc23)c1` gave an inhibition in test [3] of 7%. Besides, in test [1], the IC50 came out at 3560 nM.
With `CCOC(=O)c1cccc(NC(=O)NNc2nc3ccccc3c(=O)n2-c2cccc(Cl)c2Cl)c1`, the IC50 in test [2] stood at 1660 nM; in test [1], 50 nM.
Consider `CC(C)Oc1cccc(-n2c(NNC(=O)NC3CCCCC3)nc3ccccc3c2=O)c1`, for which the figures for the IC50 in test [2] and in test [1] were 17300 nM and 108 nM, respectively.
On to `CCOc1cccc(-n2c(NNC(=O)Nc3cccc(C#N)c3)nc3ccccc3c2=O)c1`, for which the IC50 was found to be 4450 nM in test [2] and 5.8 nM in test [1].
In the case of `CCOC(=O)c1cccc(NC(=O)NNc2nc3ccccc3c(=O)n2-c2cccc3ccccc23)c1`, the inhibition in test [3] is 5%; in test [4] it was 35%.
Take `CCOc1cccc(-n2c(NNC(=O)Nc3cccc(C)c3)nc3ccccc3c2=O)c1`: the IC50 in test [2] is 2570 nM; in test [1], 45 nM.
Turning to `COc1ccc(-n2c(NNC(=O)Nc3cccc(C)c3)nc3ccccc3c2=O)cc1OC`, the inhibition in test [3] was found to be 34%. For the same compound, the IC50 in test [1] was found to be 2110 nM.
For the compound `CCOC(=O)c1cccc(NC(=O)NNc2nc3ccccc3c(=O)n2-c2cccc(OC)c2)c1`, the IC50 in test [2] came out at 2330 nM; in test [1] it was 15 nM.
For `CC(C)Oc1cccc(-n2c(NNC(=O)Nc3cccc(C(=O)O)c3)nc3ccccc3c2=O)c1`, in that order: 8110 nM and 29 nM.
The compound `CCOC(=O)c1cccc(NC(=O)NNc2nc3ccccc3c(=O)n2-c2ccc(Cl)cc2)c1` showed an inhibition in test [3] of 15%. The IC50 in test [1] turned out to be 14 nM.
As for `Cc1cccc(NC(=O)NNc2nc3ccccc3c(=O)n2-c2ccc(Cl)cc2)c1`, in test [3], the inhibition was found to be 10%. In test [1], this compound gave an IC50 of 1170 nM.
Taken in the same sequence, the figures for `CCOC(=O)c1cccc(NC(=O)NNc2nc3ccccc3c(=O)n2-c2cccc(F)c2)c1` were 30% and 26 nM.
Taken in the same sequence, the figures for `Cc1cccc(NC(=O)NNc2nc3ccccc3c(=O)n2-c2cccc(F)c2)c1` were 26% and 915 nM.
Taken in the same sequence, the figures for `Cc1cccc(NC(=O)NNc2nc3ccccc3c(=O)n2-c2ccccc2)c1` were 39% and 1080 nM.
